Screening results deposited in PubChem BioAssay by Sanford-Burnham Center for Chemical Genomics.
Apaf1 activ – human Apaf-1 activation; Apaf-1 apoptosome caspase-3 activation, DEVD-Rh110 fluorescence; stronger effect = lower value; activity change, negative = activation, % at 20 µM; 330,000 compounds, 0.31% hits; AID 489031;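 active = activity change at or below -40% at 20 µM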
Target sequence (O14727 whole entry, looked up): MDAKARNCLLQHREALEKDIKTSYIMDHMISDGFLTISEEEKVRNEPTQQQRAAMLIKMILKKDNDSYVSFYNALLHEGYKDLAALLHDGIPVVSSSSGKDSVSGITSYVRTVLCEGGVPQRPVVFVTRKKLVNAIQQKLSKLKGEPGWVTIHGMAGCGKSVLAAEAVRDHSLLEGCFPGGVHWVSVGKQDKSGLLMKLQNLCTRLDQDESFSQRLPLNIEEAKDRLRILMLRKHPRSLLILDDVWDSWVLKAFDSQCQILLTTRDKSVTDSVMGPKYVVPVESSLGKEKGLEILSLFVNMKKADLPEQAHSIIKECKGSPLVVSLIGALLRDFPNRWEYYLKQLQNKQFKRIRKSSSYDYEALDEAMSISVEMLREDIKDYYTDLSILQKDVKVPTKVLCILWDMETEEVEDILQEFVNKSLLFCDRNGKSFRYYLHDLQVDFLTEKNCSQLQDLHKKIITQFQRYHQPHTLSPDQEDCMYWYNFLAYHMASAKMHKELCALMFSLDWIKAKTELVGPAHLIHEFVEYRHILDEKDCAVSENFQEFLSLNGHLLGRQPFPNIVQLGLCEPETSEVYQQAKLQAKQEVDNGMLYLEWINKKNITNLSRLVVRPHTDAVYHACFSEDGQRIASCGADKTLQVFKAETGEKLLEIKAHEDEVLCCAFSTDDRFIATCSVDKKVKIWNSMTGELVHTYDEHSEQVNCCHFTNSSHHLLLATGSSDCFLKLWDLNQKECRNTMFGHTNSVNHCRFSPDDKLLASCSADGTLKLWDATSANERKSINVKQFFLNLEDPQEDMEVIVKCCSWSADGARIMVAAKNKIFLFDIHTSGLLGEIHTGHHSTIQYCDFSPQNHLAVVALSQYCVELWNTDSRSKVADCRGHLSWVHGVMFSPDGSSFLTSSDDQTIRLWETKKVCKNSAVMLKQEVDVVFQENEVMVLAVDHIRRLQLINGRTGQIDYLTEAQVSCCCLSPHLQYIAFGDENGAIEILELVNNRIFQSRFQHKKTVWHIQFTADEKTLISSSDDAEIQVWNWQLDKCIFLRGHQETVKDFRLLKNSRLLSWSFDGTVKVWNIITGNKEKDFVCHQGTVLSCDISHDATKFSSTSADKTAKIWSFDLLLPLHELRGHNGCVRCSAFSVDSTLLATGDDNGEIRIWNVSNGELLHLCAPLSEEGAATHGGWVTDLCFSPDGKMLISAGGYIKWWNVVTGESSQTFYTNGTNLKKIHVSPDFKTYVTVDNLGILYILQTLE
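Assay system – biochemical Apaf-1 apoptosome reconstitution · Medium – 20 mM HEPES buffer, pH 7.5, containing CHAPS and BSA · Incubation – 30 min preincubation, 50 min reaction, room temperature · Measured by – Caspase-3-released Rh110 fluorescence, 540 nm emission, 480 nm excitation · Read-out – Caspase-3 cleavage activity downstream of Apaf-1 activation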
Rh110 act interf – counter-screen for Apaf-1 activators: fluorescence interference; shares compounds with Apaf1 activ; Rh110 fluorescence interference, quenched caspase reaction, Ex480/Em540; fluorescence interference (activity change), % at 20 µM, hits read low; 980 tested, under 10 active; AID 504616;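 active = mean activity change at or below -40% when tested at 20 µM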
Apaf-1 act conf2 – confirmation of human Apaf-1 activators. shares compounds with Apaf1 activ. reconstituted apoptosome caspase-3 activity, DEVD-Rh110 fluorescence; stronger effect = lower value. activity change, negative = activation, % at 20 µM. 980 compounds, 5% hits;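 active = mean activity change at or below -40%, meaning activation of 40% or more, at 20 µM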
Apaf1 act interf – Apaf-1 activator counter-screen fluorescence artifact. EC50, µM. 55 tested, under 10 active. AID 588592. fluorescence interference counterscreen, Apaf-1 activator assay. shares compounds with Apaf1 activ; call rule not given here
The depositor's hits bear a star; nt = not tested or not shown. Not all results are given here.

SMILES | Apaf1 activ | Rh110 act interf | Apaf-1 act conf2 | others
CC1=NN(c2ccccc2)C(=O)/C1=C/c1cc2cc(C)ccc2nc1N1CCCCC1 | 94 | nt | nt
COCCOC(=O)c1[nH]c2c(c1C)C(=O)C(C(=O)OC)C(C)C2 (centres undefined) | -68* | -3 | 10
COCCCNC(=O)c1ccc2c3c(onc13)-c1ccccc1C2=O | 80 | nt | nt
O=C(NCCCN1CCCCCC1)c1cc2c(=O)oc3ccccc3c2s1 | 40 | nt | nt
CCC1CCCCN1CCCNC(=O)CC1Oc2ccc(C)cc2NC1=O (centres undefined) | -93* | 8 | 11
O=C(Nc1ccc(N2CCN(C(=O)c3ccccc3F)CC2)cc1)c1cncc(Br)c1 | -65* | 14 | 17
CC(C)(C)c1ccc(-c2nn(CCC#N)cc2/C=N/O)cc1 | 50 | nt | nt
CCN(CC(=O)NCc1cccs1)C(=O)C1CC(=O)N(c2ccc(OC)cc2OC)C1 (centres undefined) | 51 | nt | nt
COc1ccccc1-n1c(N)c(C(=O)NCC2CCCO2)c2nc3ccccc3nc21 (centres undefined) | 69 | nt | nt
CN1CCN(CCOc2cccc(Cl)c2)CC1 | -50* | 15 | 13
CCN(Cc1ccccc1)C(=O)c1c[nH]c2ccc(S(=O)(=O)N(C)CCC#N)cc2c1=O | -55* | 4 | 5
CC(C)c1ccc(NC(=O)C2CC(=O)N(C3CCCC3)C2)cc1 (centres undefined) | -96* | 4 | 4
Cc1occc1C(=O)Nc1ccc2ccccc2c1 | -351* | 1 | 15
COc1cc([N+](=O)[O-])ccc1NC(=O)COC(=O)c1ccc(NC(N)=O)cc1 | -44* | -1 | -43* | Apaf1 act interf=>100
Cn1c(=O)c2c(-c3ccc(C(C)(C)C)cc3)n(N3CCOCC3)cc2n(C)c1=O | -60* | 14 | 16
COCCN(Cc1ccccc1)C(=O)c1cccc(S(=O)(=O)N2CCN(c3ccccc3)CC2)c1 | 43 | nt | nt
COC1=C(Nc2ccccc2OC)C(=O)c2ccccc2C1=O | 54 | nt | nt
CC[C@]12c3[nH]c4ccc(Cl)cc4c3CCN1C(=O)[C@@H](CC(=O)NCC13CC4CC(CC(C4)C1)C3)C[C@@H]2C(=O)N1CCN(C(=O)c2ccco2)CC1 | 44 | nt | nt
COc1ccc(S(=O)(=O)Oc2ccc3cccc(N)c3c2)cc1 | 88 | nt | nt
Nc1c(C(=O)NCc2ccco2)c2nc3ccccc3nc2n1CCc1ccc(F)cc1 | 78 | nt | nt
Cc1[nH]n(-c2ccccc2)c(=O)c1/C=N/NC(=O)c1cccc([N+](=O)[O-])c1 | 56 | nt | nt
Oc1ccc(NCc2ccccc2OCc2ccccc2F)cc1 | 92 | nt | nt
Cc1ccc(NC(=O)CN(C)C(=O)c2ccc3[nH]c4c(c3c2)CC(C)CC4)cc1 (centres undefined) | 59 | nt | nt
COc1ccc([N+](=O)[O-])cc1NC(=O)CCS(=O)(=O)c1ccc(Br)cc1 | -111* | -5 | -101* | Apaf1 act interf=>100
CCN(C(=S)NC(=O)c1ccco1)c1cccc2ccccc12 | 82 | nt | nt
SMILES | Apaf1 activ | Rh110 act interf | Apaf-1 act conf2 | others
COc1cccc(C(c2c(C)[nH]n(-c3ccccc3)c2=O)c2c(C)[nH]n(-c3ccccc3)c2=O)c1O | 94 | nt | nt
COc1ccc(C(CCN2CCCCC2)c2c(OC)cc(OC)c3c(-c4ccccc4)cc(=O)oc23)cc1 (centres undefined) | 55 | nt | nt
CCOc1ccccc1CNC(=O)C1CCN(c2nnc(C)c3c(C)n(-c4ccc(C)cc4)nc23)CC1 | 41 | nt | nt
O=C(NCCCN1CCOCC1)c1c(O)c2cc(Br)cc(Br)c2[nH]c1=O | -57* | -9 | 11
O=C1c2ccccc2-c2c1nc1c([n+]2[O-])CCCC1 | 42 | nt | nt
Cc1cc(C)c2c(=O)c(/C=C3\NC(=S)NC3=O)coc2c1 | -99* | 10 | -63* | Apaf1 act interf=>100
Cc1nn(-c2ccccc2)c(C)c1CN(C)C(=O)c1ccc(S(=O)(=O)NCc2ccco2)cc1 | 49 | nt | nt
CC(C(O)c1ccc(O)cc1)N1CCC(Cc2ccccc2)CC1 (centres undefined) | 2 | nt | nt
CCNc1ccccc1CP(=O)(c1ccccc1)c1ccccc1O (centres undefined) | 87 | nt | nt
COc1ccc2noc3c2c1C(=O)c1ccccc1-3 | 78 | nt | nt
Cc1cccc2cc(C(c3nnnn3CC3CCCO3)N3CCc4ccccc4C3)c(=O)[nH]c12 (centres undefined) | 79 | nt | nt
O=S(=O)(NCC(Nc1ccccc1)c1ccccc1)c1ccc(Cl)cc1 (centres undefined) | -245* | 8 | 18
CCC[C@@H](CN1CCC[C@H]1CN1C(N)=NC[C@H]1CC(C)C)N1C[C@@H](Cc2ccccc2)N(CCc2ccc(Cl)c(Cl)c2)C1=N | 68 | nt | nt
COc1ccc2[nH]c3c(c2c1)CCN1C(=O)C(CC(=O)NCCC2=CCCCC2)C[C@H](C(=O)N2CCOCC2)[C@@]31CCC1CCCC1 (some centres undefined) | 44 | nt | nt
CC(=O)[C@H]1[C@@H]2C(=O)N(c3cccc(Cl)c3)C(=O)[C@@H]2[C@H]2c3ccccc3C=CN21 | 73 | nt | nt
CCC(C)c1ccccc1NC(=O)COC(=O)c1ccc2[nH]c3c(c2c1)CCCC3 (centres undefined) | -170* | 20 | 22
COc1cccc2c1C(=O)C=C(C)C2=O | 56 | nt | nt
CC(=O)Oc1ccc(/C=C2/C(=O)N(c3ccccc3)N=C2C)cc1 | 91 | nt | nt
COc1ccc(-c2nc(-c3ccccc3)nc(N3CCN(C)CC3)c2C#N)cc1 | 41 | nt | nt
O=C(N/N=C/c1ccc(-c2ccccc2[N+](=O)[O-])o1)c1cncc(Br)c1 | 81 | nt | nt
Oc1ccc(C=Nc2ccc3ncccc3c2)c(O)c1 | 95 | nt | nt
COc1ccc(C(=O)N(C)C(C)c2ccon2)cc1OC1CCN(C(C)C)CC1 (centres undefined) | -315* | 13 | 14
CCC[C@@H](CN1CCC[C@H]1CN1C(N)=NC[C@H]1CC(C)C)N1C[C@@H]([C@H](C)CC)N(CCCC2CCCC2)C1=N | 53 | nt | nt
CCCCCn1c(NC(=O)c2ccco2)c(S(=O)(=O)c2ccc(C)cc2)c2nc3ccccc3nc21 | 63 | nt | nt
C[C@H](NC(=O)N1CCn2c1nc1ccccc12)C(=O)NC1CCCCC1 | -168* | 15 | 16
SMILES | Apaf1 activ | Rh110 act interf | Apaf-1 act conf2 | others
O=C1NCC(c2ccccc2)C1C(=O)N/N=C\c1ccc(-c2cccc(Cl)c2Cl)o1 (centres undefined) | 40 | nt | nt
CCCCCCCCCCC[N+](C)(C)CC/C=C1/c2ccccc2Sc2ccc(Cl)cc21 | 75 | nt | nt
CC(C)(C)C(=O)[C@@H]1[C@@H]2C(=O)N(C3CCCCC3)C(=O)[C@@H]2[C@H]2c3ccccc3C=CN12 | 64 | nt | nt
CC(=O)[C@H]1CC[C@H]2[C@@H]3CCC4=CC(=O)CC[C@]4(C)[C@H]3CC[C@]12C | 19 | nt | nt
COc1ccc(CN(C)C(=O)Cc2ccc(OC)c(S(=O)(=O)N3CCOCC3)c2)cc1OC | 60 | nt | nt
COc1cccc(NC(=O)C(Sc2nnc(Nc3ccccc3C)s2)c2ccccc2)c1 (centres undefined) | -276* | 16 | 6
COC(=O)c1ccccc1-c1ccc(/C=C2\C(=O)N(c3ccccc3)N=C2c2ccccc2)o1 | 62 | nt | nt | Apaf1 act interf=>100
